In ChEMBL document CHEMBL1149773, “Synthesis, determination of the lipophilicity, anticancer and antimicrobial properties of some fused 1,2,4-triazole derivatives” (Eur J Med Chem, 2008):
≈ marks a conversion by molar mass, not a printed value.

Columns and labels:
Pseudomonas aeruginosa [1] = test: Antimicrobial activity against Pseudomonas aeruginosa ATCC 27853 at 200 ug/mL by disc-diffusion method; type: functional; settings: read-out: IZ
Summary of the method: (§1)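 Kirby–Bauer disc diffusion: 5 mm paper discs soaked in compound solution in DMSO (100 or 200 µg/mL; reference drugs 200 µg/mL) and laid on inoculated Mueller-Hinton agar (bacteria) or Sabouraud agar (C. albicans, Aspergillus). DMSO discs were the control. Plates ran 24 h at 35 °C. Inhibition zone diameter was scored 0–10 mm R, 11–16 mm I, 17–25 mm S; triplicate.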

Proteus vulgaris [2] = test: Antimicrobial activity against Proteus vulgaris at 100 ug/mL by disc-diffusion method; type: functional; settings: read-out: IZ; summary of the method: as §1
Proteus vulgaris [3] = test: Antimicrobial activity against Proteus vulgaris at 200 ug/mL by disc-diffusion method; type: functional; settings: read-out: IZ; summary of the method: as §1
Klebsiella pneumoniae [4] = test: Antimicrobial activity against Klebsiella pneumoniae at 100 ug/mL by disc-diffusion method; type: functional; settings: read-out: IZ; summary of the method: as §1
Klebsiella pneumoniae [5] = test: Antimicrobial activity against Klebsiella pneumoniae at 200 ug/mL by disc-diffusion method; type: functional; settings: read-out: IZ; summary of the method: as §1
Klebsiella aerogenes [6] = test: Antimicrobial activity against Enterobacter aerogenes at 100 ug/mL by disc-diffusion method; type: functional; settings: read-out: IZ; summary of the method: as §1
Klebsiella aerogenes [7] = test: Antimicrobial activity against Enterobacter aerogenes at 200 ug/mL by disc-diffusion method; type: functional; settings: read-out: IZ; summary of the method: as §1
Staphylococcus aureus [8] = test: Antimicrobial activity against Staphylococcus aureus ATCC 25923 at 100 ug/mL by disc-diffusion method; type: functional; settings: read-out: IZ; summary of the method: as §1
Staphylococcus aureus [9] = test: Antimicrobial activity against Staphylococcus aureus ATCC 25923 at 200 ug/mL by disc-diffusion method; type: functional; settings: read-out: IZ; summary of the method: as §1
[10] = tested on: Staphylococcus epidermidis; test: Antimicrobial activity against Staphylococcus epidermidis at 100 ug/mL by disc-diffusion method; type: functional; settings: read-out: IZ; summary of the method: as §1
[11] = tested on: Staphylococcus epidermidis; test: Antimicrobial activity against Staphylococcus epidermidis at 200 ug/mL by disc-diffusion method; type: functional; settings: read-out: IZ; summary of the method: as §1
Streptococcus pyogenes [12] = test: Antimicrobial activity against Streptococcus pyogenes at 100 ug/mL by disc-diffusion method; type: functional; settings: read-out: IZ; summary of the method: as §1
Streptococcus pyogenes [13] = test: Antimicrobial activity against Streptococcus pyogenes at 200 ug/mL by disc-diffusion method; type: functional; settings: read-out: IZ; summary of the method: as §1
Streptococcus agalactiae [14] = test: Antimicrobial activity against Streptococcus agalactiae at 100 ug/mL by disc-diffusion method; type: functional; settings: read-out: IZ; summary of the method: as §1
Streptococcus agalactiae [15] = test: Antimicrobial activity against Streptococcus agalactiae at 200 ug/mL by disc-diffusion method; type: functional; settings: read-out: IZ; summary of the method: as §1
Candida albicans [16] = test: Antimicrobial activity against Candida albicans ATCC 10231 at 100 ug/mL by disc-diffusion method; type: functional; settings: read-out: IZ; summary of the method: as §1
Candida albicans [17] = test: Antimicrobial activity against Candida albicans ATCC 10231 at 200 ug/mL by disc-diffusion method; type: functional; settings: read-out: IZ; summary of the method: as §1
Aspergillus sp. [18] = test: Antimicrobial activity against Aspergillus sp. at 100 ug/mL by disc-diffusion method; type: functional; settings: read-out: IZ; summary of the method: as §1
Aspergillus sp. [19] = test: Antimicrobial activity against Aspergillus sp. at 200 ug/mL by disc-diffusion method; type: functional; settings: read-out: IZ; summary of the method: as §1
Pseudomonas aeruginosa [20] = test: Antimicrobial activity against Pseudomonas aeruginosa ATCC 27853 after 24 hrs by microdilution assay; type: functional; settings: ATCC 27853, 24 h
[21] = Lipophilicity, log kw in dioxane aqueous system at pH 3.5; type: physicochemical; settings: buffer
Summary of the method: (§2)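 RP-HPLC on an octadecyl silica column (150 × 4.6 mm, 5 µm) at 22 ± 1 °C, flow 1.0 mL min⁻¹, UV detection at 254 nm. Mobile phase was methanol, acetonitrile or dioxane with water and 0.01 M phosphate buffer pH 3.5 containing 0.05 M DEA. log k_W was extrapolated to pure water by regression.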

[22] = Lipophilicity, log kw in acetonitrile aqueous system at pH 3.5; type: physicochemical; summary of the method: as §2
[23] = Lipophilicity, log kw in methanol aqueous system at pH 3.5; type: physicochemical; summary of the method: as §2
Escherichia coli [24] = test: Antimicrobial activity against Escherichia coli ATCC 25922 at 100 ug/mL by disc-diffusion method; type: functional; settings: read-out: IZ; summary of the method: as §1
Escherichia coli [25] = test: Antimicrobial activity against Escherichia coli ATCC 25922 at 200 ug/mL by disc-diffusion method; type: functional; settings: read-out: IZ; summary of the method: as §1
Pseudomonas aeruginosa [26] = test: Antimicrobial activity against Pseudomonas aeruginosa ATCC 27853 at 100 ug/mL by disc-diffusion method; type: functional; settings: read-out: IZ; summary of the method: as §1

Work on `Clc1ccc(OCc2nnc3n2CCN3c2ccc(Cl)c(Cl)c2)c(Cl)c1` yielded a zone of inhibition at 200 µg/mL (Pseudomonas aeruginosa [1]) of 17 mm, a zone of inhibition at 100 µg/mL (Proteus vulgaris [2]) of 11 mm and a zone of inhibition at 200 µg/mL (Proteus vulgaris [3]) of 17 mm. The zone of inhibition at 100 µg/mL (Klebsiella pneumoniae [4]) was 0 mm, the zone of inhibition at 200 µg/mL (Klebsiella pneumoniae [5]) was 11 mm and the zone of inhibition at 100 µg/mL (Klebsiella aerogenes [6]) was 0 mm. It also gave a zone of inhibition at 200 µg/mL (Klebsiella aerogenes [7]) of 11 mm, a zone of inhibition at 100 µg/mL (Staphylococcus aureus [8]) of 0 mm and a zone of inhibition at 200 µg/mL (Staphylococcus aureus [9]) of 0 mm. The zone of inhibition at 100 µg/mL [10] was 0 mm, the zone of inhibition at 200 µg/mL [11] was 0 mm and the zone of inhibition at 100 µg/mL (Streptococcus pyogenes [12]) was 0 mm. It also gave a zone of inhibition at 200 µg/mL (Streptococcus pyogenes [13]) of 0 mm, a zone of inhibition at 100 µg/mL (Streptococcus agalactiae [14]) of 0 mm and a zone of inhibition at 200 µg/mL (Streptococcus agalactiae [15]) of 0 mm. For the same compound, the zone of inhibition at 100 µg/mL (Candida albicans [16]) was 0 mm, the zone of inhibition at 200 µg/mL (Candida albicans [17]) was 0 mm and the zone of inhibition at 100 µg/mL (Aspergillus sp. [18]) was 0 mm. It also gave a zone of inhibition at 200 µg/mL (Aspergillus sp. [19]) of 0 mm, an MIC (Pseudomonas aeruginosa [20]) of 36.3 µM (≈ 15.6 µg/mL) and a logKw [21] of 4.61. For the same compound, the logKw [22] was 3.32, the logKw [23] was 6 and the zone of inhibition at 100 µg/mL (Escherichia coli [24]) was 0 mm. The zone of inhibition at 200 µg/mL (Escherichia coli [25]) was 0 mm and the zone of inhibition at 100 µg/mL (Pseudomonas aeruginosa [26]) was 11 mm.
